Data on five molecules can be found in ChEMBL document CHEMBL4118124, “Quinone skeleton as a new class of irreversible inhibitors against Staphylococcus aureus sortase A” (Bioorg Med Chem Lett, 2018).

The source made the active and inactive calls. The rule behind the calls is not given here.

Series [1] concerns the target T1, Sortase A (Staphylococcus aureus, UniProt Q9S446). The series is described as follows: Inhibition of Staphylococcus aureus SrtA deltaN24 mutant transpeptidation activity using abz-LPATG-dnp as substrate preincubated for 10 mins followed by substrate addition measured every 2 mins for 20 mins by FRET assay.
The test system of series [2] is Staphylococcus aureus. The series is described as follows: Growth inhibition of Staphylococcus aureus Newman at 150 uM incubated for 12 hrs measured every hour by spectrophotometry. The following applies: in vivo. The class given is organism-based.
The target in series [3] is T2, Sortase A (Staphylococcus aureus) (UniProt Q9S446).
T2 sequence (whole entry): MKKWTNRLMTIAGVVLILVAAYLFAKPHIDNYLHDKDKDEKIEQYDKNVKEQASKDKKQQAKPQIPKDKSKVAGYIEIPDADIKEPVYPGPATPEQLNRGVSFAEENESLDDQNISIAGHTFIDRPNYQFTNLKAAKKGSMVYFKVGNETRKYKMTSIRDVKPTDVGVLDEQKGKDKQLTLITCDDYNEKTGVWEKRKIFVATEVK
The series is described as follows: Inhibition of Staphylococcus aureus Newman SrtA assessed as decrease in SpA display by SDS/PAGE immunoblotting assay. The following applies: Staphylococcus aureus subsp. aureus str. Newman. For orientation: A western blot detects proteins with antibodies after separation by electrophoresis.

Series [4] deals with T2, Sortase A (Staphylococcus aureus). The series is described as follows: Irreversible inhibition of Staphylococcus aureus SrtA deltaN24 mutant transpeptidation activity using […] as substrate assessed as remaining activity at 10 fold IC50 preincubated for 1 hr followed by protein dilution and subsequent substrate addition measured every 2 mins for 20 mins by FRET assay relative to control.

Series [5] has as its system Staphylococcus aureus. The series is described as follows: Antibiofilm activity against Staphylococcus aureus Newman assessed as inhibition of biofilm biomass after 18 hrs by crystal violet staining-based assay. The class given is functional, organism-based.
The target in series [6] is T1, Sortase A. The series is described as follows: (§1) Inhibition of Staphylococcus aureus SrtA deltaN24 mutant assessed as decrease in transpeptidation of IsdA (64 to 323 residues) incubated for 1.25 hrs in presence of NH2-Gly3 nucleophile by SDS-PAGE method. In a few lines: (§2)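 Affinity-purified IsdA64–323, a natural SrtA substrate, incubated with purified SrtA ΔN24 and NH2-Gly3 nucleophile, with or without compound. Sorting-signal cleavage giving the transpeptidation product resolved by SDS-PAGE; inhibition seen as partial or complete loss of product.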

The target of series [7] is T2, Sortase A (Staphylococcus aureus). The series is described as follows: Inhibition of Staphylococcus aureus Newman SrtA assessed as decrease in SpA display by FITC-IgG-based fluorescence assay. The following applies: Staphylococcus aureus subsp. aureus str. Newman.
Series [8] has the same target. The series is described as follows: Binding affinity to Staphylococcus aureus 15N-labelled SrtA deltaN59 mutant at 1:0 and 1:1 molar ratio of protein and compound by 2D 1H-15N HSQC spectra method.
For series [9] the target is unchanged. The series is described as follows: Irreversible binding affinity to Staphylococcus aureus SrtA deltaN24 mutant at Cys184 at 10 fold IC50 preincubated with compound for 1 hr followed by protein dilution by ESI-LC-MS/MS method.
Series [10] deals with T1, Sortase A. The series is described as follows: (§3) Irreversible inhibition of Staphylococcus aureus SrtA deltaN24 mutant transpeptidation activity using abz-LPATG-dnp as substrate incubated for 5 to 25 mins by FRET assay.
The target of series [11] is T2, Sortase A (Staphylococcus aureus). The description is as §3.
For series [12] the target is unchanged. The series is described as follows: Binding affinity to Staphylococcus aureus 15N-labelled SrtA deltaN59 C184A mutant at 1:0, 1:1, 1:2, 1:5 and 1:10 molar ratio of protein and compound by 2D 1H-15N HSQC spectra method.
For series [13] the target is unchanged. The series is described as follows: Irreversible inhibition of Staphylococcus aureus SrtA deltaN24 mutant transpeptidation activity using abz-LPATG-dnp as substrate assessed as ratio Kinact to Ki incubated for 5 to 25 mins by FRET assay.
Series [14] has the same target. The series is described as follows: Irreversible binding affinity to Staphylococcus aureus SrtA deltaN24 mutant at 10 fold IC50 preincubated with compound for 1 hr followed by protein dilution by ESI-LC/MS method.
For series [15] the target is unchanged. The description is as §1. A digest of the protocol:
as §2

Series [16] deals with Staphylococcus aureus. The series is described as follows: Growth inhibition of Staphylococcus aureus Newman at 50 uM measured every hour. The settings on record: in vivo. It is filed as organism-based.

Turning to `O=C1C[C@H]2O[C@@H](CCc3ccccc3)C3=C(C(=O)C=CC3=O)[C@H]2O1`, the IC50 (as a rule, the concentration needed to halve the response being measured) worked out at 19.4 µM in series [1] and 50 µM in [6]. Further, the “growth inhibition (GI)” value in series [2] is on record as “Non-Toxic”. Further, the inhibition result in series [3], in series [5] and in series [7] was “Dose-dependent effect” each time. Besides, in [4], the Activity is less than 10%.

As for `O=C1C[C@H]2O[C@H](CCc3ccccc3)C3=C(C(=O)C=CC3=O)[C@H]2O1`, the values for the IC50 in [1] and in series [6] were 6.2 µM and 10 µM, respectively. The outcome in [8], in series [9] and in series [14] was Active. In addition, the “growth inhibition (GI)” value in [2] was “Non-Toxic”. Further, the inhibition result in [3], in series [5] and in [7] was “Dose-dependent effect” each time. In addition, the Activity in series [4] was less than 10%. For the same molecule, the Ki in series [10] worked out at 3.57 µM. Further, the Kinact in series [11] was 0.0388 min⁻¹. In addition, in series [12], the outcome was inactive. Further, in series [13], the Ratio worked out at 0.0109 µM⁻¹ min⁻¹.

`CCCNC1=C(C)C(=O)c2c(/C=C/S(=O)(=O)c3ccccc3)cccc2C1=O` had an IC50 in series [1] greater than 50 µM. Further, the inhibition result in series [15] was “inactive”.

As to `CC(C)=CC[C@@H](O)C1=CC(=O)c2c(O)ccc(O)c2C1=O` [SHIKONIN], the IC50 in [1] stood at 0.3 µM; in [6] it was 5 µM. Moreover, the “growth inhibition (GI)” value in series [16] is given as “Toxic”.

Turning to `CC(C)=CC[C@H](O)C1=CC(=O)c2c(O)ccc(O)c2C1=O` [ALKANNIN], the IC50 is 0.36 µM in series [1] and 5 µM in series [6]. Moreover, the “growth inhibition (GI)” value in series [16] is recorded as “Toxic”.
